Measurements published in ChEMBL document CHEMBL3272294, “Antiviral activity of some beta-diketones. 1. Aryl alkyl diketones. In vitro activity against both RNA and DNA viruses” (1977).
≈ marks a conversion by molar mass, not a printed value. Calls of active or inactive are those of the source. The calls are words filed in the database; no cut-off is given here.

Columns and labels:
[1] = system: Equine rhinovirus; experiment: Antiviral activity against Equine rhinovirus assessed as inhibition of virus-induced cytopathic effect at 33 degC after 48 hrs by two-fold dilution method
[2] = system: Human alphaherpesvirus 2; experiment: Antiviral activity against Herpes simplex virus 2 assessed as inhibition of virus-induced cytopathic effect at 37 degC after 72 hrs by two-fold dilution method; format: functional; conditions: for MIC: Human alphaherpesvirus 2, 72 h
How it was run: (§1)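 Susceptible monolayers in stationary tubes were infected with 100 tissue culture infective doses and allowed to adsorb for 1 h. Compound was then added in M-199 with 5% inactivated fetal calf serum at 50–0.3 μg/mL in twofold dilutions, four tubes per dilution. Tubes were held at 37 °C and CPE was scored at 48 and 72 h. MIC is the lowest nontoxic level giving complete CPE inhibition, with toxicity read from uninfected parallel tubes.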

[3] = system: Human alphaherpesvirus 2; experiment: Antiviral activity against Herpes simplex virus 2 Curtis assessed as inhibition of virus-induced cytopathic effect at 37 degC after 72 hrs by two-fold dilution method; format: functional; conditions: Human alphaherpesvirus 2, Curtis
How it was run: as §1

[4] = system: Human alphaherpesvirus 1; experiment: Antiviral activity against Herpes simplex virus 1 Sheely assessed as inhibition of virus-induced cytopathic effect at 37 degC after 72 hrs by two-fold dilution method; format: functional; conditions: Human alphaherpesvirus 1, Sheely
How it was run: as §1

[5] = system: rhinovirus B14; experiment: Antiviral activity against Human rhinovirus 14 assessed as inhibition of virus-induced cytopathic effect at 37 degC after 72 hrs by two-fold dilution method; format: functional; conditions: Rhinovirus B
[6] = Antiviral activity against Human rhinovirus 17 assessed as inhibition of virus-induced cytopathic effect at 37 degC after 72 hrs by two-fold dilution method; format: functional, Human rhinovirus B17; conditions: Rhinovirus B
[7] = system: Influenza A virus; experiment: Antiviral activity against Influenza A2 virus Jap 170 infected in ferret trachea assessed as reduction in viral yield at 100 ug/ml after 3 days followed by compound-washout measured after 24 hrs by chick embryo-based hemagglutination titration method relative to control; format: functional; design: scale not given: the % may be the effect or the level left
[8] = system: unidentified influenza virus; experiment: Antiviral activity against Parainfluenza virus assessed as inhibition of virus-induced cytopathic effect at 37 degC after 72 hrs by two-fold dilution method; format: functional
How it was run: as §1

[9] = system: Respiratory syncytial virus; experiment: Antiviral activity against Respiratory syncytial virus assessed as inhibition of virus-induced cytopathic effect at 37 degC after 72 hrs by two-fold dilution method; format: functional; conditions: human respiratory syncytial virus
How it was run: as §1

[10] = system: rhinovirus A2; experiment: Antiviral activity against Human rhinovirus 2 assessed as inhibition of virus-induced cytopathic effect at 37 degC after 72 hrs by two-fold dilution method; format: functional; conditions: Rhinovirus A
[11] = system: Influenza A virus; experiment: Antiviral activity against Influenza A2 virus Jap 170 infected in ferret trachea assessed as reduction in viral yield at 200 ug/ml after 3 days followed by compound-washout measured after 24 hrs by chick embryo-based hemagglutination titration method relative to control; format: functional; design: scale not given: the % may be the effect or the level left
[12] = system: Human alphaherpesvirus 1; experiment: Antiviral activity against Herpes simplex virus 1 assessed as inhibition of virus-induced cytopathic effect at 37 degC after 72 hrs by two-fold dilution method; format: functional; conditions: Human alphaherpesvirus 1, 72 h
How it was run: as §1

CCC(=O)C(CCCCCCc1ccc(OC)cc1)C(=O)CC
MIC [1]: 3 µg/mL (≈ 9.42 µM)

CCC(=O)C(CCCc1ccc(O)cc1)C(=O)CC
inhibition [2]: inactive

CCC(=O)C(CCCCCCc1ccc(Cl)cc1)C(=O)CC
MIC [1]: 1.5 µg/mL (≈ 4.65 µM)

CCC(=O)C(CCCCCCCc1ccc(O)cc1)C(=O)CC
MIC [2]: 6 µg/mL (≈ 18.8 µM) | MIC [1]: 6 µg/mL (≈ 18.8 µM)

CCC(=O)C(CCCCCCc1ccccc1OC)C(=O)CC
MIC [1]: 12 µg/mL (≈ 37.7 µM)

CCC(=O)C(CCCCCCc1ccc(OC(=O)c2ccccc2C)cc1)C(=O)CC
MIC [1]: 6 µg/mL (≈ 14.2 µM)

CCC(=O)C(CC/C(=C/CCc1ccc2c(c1)OCO2)CC)C(=O)CC
MIC [1]: 6 µg/mL (≈ 16.7 µM)

CC/C(=C\CCc1ccc2c(c1)OCO2)CCC(C(C)=O)C(C)=O
MIC [1]: 6 µg/mL (≈ 18.2 µM)

CCC(=O)C(CC/C(=C/C=C/c1ccc2c(c1)OCO2)CC)C(=O)CC
MIC [1]: 6 µg/mL (≈ 16.8 µM)

CCCC(=O)C(CC/C(=C/CCc1ccc2c(c1)OCO2)CC)C(=O)OCC (centres undefined)
MIC [1]: 12 µg/mL (≈ 30.9 µM)

Nc1ccn([C@@H]2O[C@H](CO)[C@@H](O)[C@@H]2O)c(=O)n1 [CYTARABINE]
MIC [3]: < 3 µg/mL | MIC [4]: < 3 µg/mL

CCC(=O)C(CCCCCCc1ccccc1)C(=O)CC
MIC [1]: 6 µg/mL (≈ 20.8 µM)

CCC(=O)C(CCCCCCCCCCc1ccc(O)cc1)C(=O)CC
MIC [2]: 12 µg/mL (≈ 33.3 µM) | MIC [1]: 12 µg/mL (≈ 33.3 µM)

CCC(=O)C(CC/C(C)=C/CCc1ccc2c(c1)OCO2)C(=O)CC
MIC [1]: 3 µg/mL (≈ 8.71 µM)

CCC(=O)C(CCCCCCCCCc1ccc(O)cc1)C(=O)CC
MIC [2]: 6 µg/mL (≈ 17.3 µM)

CCC(=O)C(CCCCCCc1ccc(OC(F)(F)F)cc1)C(=O)CC
MIC [1]: 6 µg/mL (≈ 16.1 µM)

CCC(=O)C(CCCCCCc1ccc(OC(=O)c2cccc(C)c2)cc1)C(=O)CC
MIC [1]: 3 µg/mL (≈ 7.1 µM)

O=c1[nH]c(=O)n([C@H]2C[C@H](O)[C@@H](CO)O2)cc1I [IDOXURIDINE]
MIC [3]: 6 µg/mL (≈ 16.9 µM) | MIC [4]: 6 µg/mL (≈ 16.9 µM)

CCC(=O)C(CC/C(=C/CCc1ccc2c(c1)OCO2)CC)C(C)=O (centres undefined)
MIC [1]: 12 µg/mL (≈ 34.8 µM)

CCC(=O)C(CCCCCCc1ccc(Cl)cc1O)C(=O)CC
MIC [1]: 0.7 µg/mL (≈ 2.07 µM)

CCC(=O)C(CCCCc1ccc(O)cc1)C(=O)CC
MIC [2]: 12 µg/mL (≈ 43.4 µM) | MIC [1]: 6 µg/mL (≈ 21.7 µM)

CCC(=O)C(CCCCCCc1ccccc1O)C(=O)CC
MIC [1]: 6 µg/mL (≈ 19.7 µM)

CCC(=O)C(CCCCCCc1ccc2c(c1)OCO2)C(=O)CC
MIC [1]: 6 µg/mL (≈ 18 µM)

CCC(=O)C(CCCCCCc1ccc(C)cc1)C(=O)CC
MIC [1]: 6 µg/mL (≈ 19.8 µM)

CCC(=O)C(CCCCCCCCc1ccc(O)cc1)C(=O)CC
MIC [2]: 3 µg/mL (≈ 9.02 µM) | MIC [1]: 3 µg/mL (≈ 9.02 µM)

CCC(=O)C(CCC(CC)CCCc1ccc2c(c1)OCO2)C(=O)CC (centres undefined)
MIC [1]: 3 µg/mL (≈ 8.32 µM)

CCC(=O)C(CCCCCCc1ccc(OC(=O)c2ccc(C)cc2)cc1)C(=O)CC
MIC [1]: 12 µg/mL (≈ 28.4 µM)

CCC(=O)C(CCCCCc1ccc(O)cc1)C(=O)CC
MIC [2]: 12 µg/mL (≈ 41.3 µM) | MIC [1]: 12 µg/mL (≈ 41.3 µM)

CCC(=O)C(CCCCCCc1cccc(O)c1)C(=O)CC
MIC [1]: 6 µg/mL (≈ 19.7 µM)

CCC(=O)C(CCCCCCc1ccc(Cl)cc1Cl)C(=O)CC
MIC [1]: 3 µg/mL (≈ 8.4 µM)

CCC(=O)C(CCCCCCc1ccc(Cl)cc1OC)C(=O)CC
MIC [1]: 3 µg/mL (≈ 8.5 µM)

CCC(=O)C(CCCCCCc1ccc(OC(=O)c2cccc(OC)c2)cc1)C(=O)CC
MIC [1]: 3 µg/mL (≈ 6.84 µM)

CCOC(=O)C(CC/C(=C/CCc1ccc2c(c1)OCO2)CC)C(C)=O (centres undefined)
MIC [1]: 6 µg/mL (≈ 16.6 µM)

CCC(=O)C(CC/C=C/CCc1ccc(NC(C)=O)cc1)C(=O)CC
MIC [1]: 12 µg/mL (≈ 34.9 µM)

CCC(=O)C(CCCCCCc1ccc(OC(=O)c2cc(OC)c(OC)c(OC)c2)cc1)C(=O)CC
MIC [1]: 6 µg/mL (≈ 12 µM)

CC/C(=C\CCc1ccc2c(c1)OCO2)CCC1CCCC1=O (centres undefined)
MIC [1]: 6 µg/mL (≈ 19.1 µM)

CCC(=O)C(CCCCCCc1ccc(O)c(O)c1)C(=O)CC
MIC [1]: 1.5 µg/mL (≈ 4.68 µM)

CCC(=O)C(CC/C=C/CCc1ccc2c(c1)OCO2)C(=O)CC
MIC [1]: 3 µg/mL (≈ 9.08 µM)

CCC(=O)C(CC/C=C/CCc1cc(OC)c(OCc2ccccc2)c(OC)c1)C(=O)CC
MIC [1]: 6 µg/mL (≈ 13.3 µM)

CCC(=O)C(CC/C=C/CCc1ccc(OC(F)(F)F)cc1)C(=O)CC
MIC [1]: 6 µg/mL (≈ 16.2 µM)

CCC(=O)C(CCCCCCc1ccc(O)cc1)C(=O)CC
MIC [5]: 6 µg/mL (≈ 19.7 µM) | MIC [6]: 6 µg/mL (≈ 19.7 µM) | Activity [7]: 94% | MIC [3]: 12 µg/mL (≈ 39.4 µM) | MIC [8]: 3 µg/mL (≈ 9.85 µM) | MIC [9]: 6 µg/mL (≈ 19.7 µM) | MIC [10]: 3 µg/mL (≈ 9.85 µM) | MIC [2]: 12 µg/mL (≈ 39.4 µM) | Activity [11]: 99.9% | MIC [4]: 12 µg/mL (≈ 39.4 µM) | MIC [12]: 12 µg/mL (≈ 39.4 µM) | MIC [1]: 3 µg/mL (≈ 9.85 µM)

Nc1ncnc2c1ncn2[C@@H]1O[C@H](CO)[C@@H](O)[C@@H]1O [VIDARABINE]
MIC [3]: 12 µg/mL (≈ 44.9 µM) | MIC [4]: 12 µg/mL (≈ 44.9 µM)

CCC(=O)C(CCCCCCc1ccc(OC(C)=O)cc1)C(=O)CC
MIC [1]: 6 µg/mL (≈ 17.3 µM)

CCC(=O)C(CC/C=C/CCc1ccc(OCc2ccccc2)cc1)C(=O)CC
MIC [1]: 3 µg/mL (≈ 7.64 µM)

CCC(=O)C(CC/C(=C/CCc1ccc(C(=O)OC)cc1)CC)C(=O)CC
MIC [1]: 25 µg/mL (≈ 67.1 µM)
